From PubChem BioAssay
A selection: hits, their analogues and other compounds. The true share with any hit is near 1.4%.
ABCB6 inh MLPCN: human ABCB6 transporter inhibition. Q9NP58. K562-ABCB6 porphyrin accumulation, flow cytometry, 1 h; hits give low values. fluorescence ratio to DMSO, % at 10 µM. 360,000 compounds, 0.19% hits. AID 602162;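 active = fluorescence ratio to DMSO below 75%, the collection mean minus 3 SD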;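 also: signal is porphyrin accumulated inside mitochondria; lower ratio means ABCB6 inhibition with less porphyrin fluorescence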
Target sequence (Q9NP58 whole entry, looked up): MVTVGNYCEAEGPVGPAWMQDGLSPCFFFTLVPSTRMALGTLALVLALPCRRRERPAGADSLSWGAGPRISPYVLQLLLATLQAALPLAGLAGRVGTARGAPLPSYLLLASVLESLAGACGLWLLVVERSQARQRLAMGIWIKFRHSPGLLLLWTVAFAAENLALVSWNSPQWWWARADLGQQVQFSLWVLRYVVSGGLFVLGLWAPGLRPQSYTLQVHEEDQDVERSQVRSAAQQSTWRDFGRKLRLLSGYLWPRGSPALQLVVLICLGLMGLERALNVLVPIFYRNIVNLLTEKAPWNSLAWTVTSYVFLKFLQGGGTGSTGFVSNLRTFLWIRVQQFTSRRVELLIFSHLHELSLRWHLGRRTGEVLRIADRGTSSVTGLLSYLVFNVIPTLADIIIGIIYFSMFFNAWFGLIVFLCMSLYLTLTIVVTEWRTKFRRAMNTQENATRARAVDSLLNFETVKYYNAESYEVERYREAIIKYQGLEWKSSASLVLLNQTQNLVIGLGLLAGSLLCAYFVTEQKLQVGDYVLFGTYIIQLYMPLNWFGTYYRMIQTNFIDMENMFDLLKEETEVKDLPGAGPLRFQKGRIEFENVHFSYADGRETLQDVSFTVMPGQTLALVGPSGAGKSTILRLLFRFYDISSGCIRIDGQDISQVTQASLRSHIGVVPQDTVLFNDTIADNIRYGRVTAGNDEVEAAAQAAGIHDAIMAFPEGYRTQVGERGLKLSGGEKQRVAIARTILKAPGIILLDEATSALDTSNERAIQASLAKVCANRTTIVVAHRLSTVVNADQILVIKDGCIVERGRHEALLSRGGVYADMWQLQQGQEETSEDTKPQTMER
CHT inh: inhibitors of human choline transporter CHT | CHT-expressing cells, membrane potential dye, choline response; hits give low values | AID 488975 | B-score at 10 µM | 310,000 compounds, 0.86% hits | Q9GZV3;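 active = B-score over 3 SD under the library average, and starting fluorescence ratio not unusually high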;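 also: choline stimulus applied at its EC90 after an EC20 pre-addition; B-score computed on integrated fluorescence ratio after choline addition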
TNAP inh no acc: inhibitors of human TNAP without phosphate acceptor | P05186 | purified TNAP, CDP-star luminescence, 30 min | inhibition, % at 20 µM | 200,000 compounds, 0.26% hits;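 active = tissue-nonspecific alkaline phosphatase inhibition above about 50% at 20 µM in the single-dose screen, limit read from the data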
TNAP inh hiacc: inhibitors of human TNAP at high phosphate acceptor concentration; P05186; purified TNAP, CDP-star luminescence, 1 M DEA; inhibition, % at 20 µM; 200,000 compounds, 0.03% hits;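 active = over 50% inhibition of tissue-nonspecific alkaline phosphatase at 20 µM in the single-dose screen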
TNAP act hiacc: activators of human TNAP at high phosphate acceptor concentration | P05186 | purified TNAP, CDP-star luminescence, 1 M DEA, 30 min; hits give high values; 0 = EDTA background, 1 = DMSO-only activity | activation factor at 20 µM | 200,000 tested, under 10 active | AID 1136;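 active = activation factor at least 2 at 20 µM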
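Test system – human TNAP · Doses – 20 µM single point · Incubation – 30 min, room temperature · Signal – luminescent substrate turnover signal · Read-out basis – activation factor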
CHT PAM: allosterically activates the human high affinity choline transporter; Q9GZV3; CHT-expressing cells, membrane potential dye, choline EC20; hits give high values; LV-AA mutant CHT in HEK293 cells; B-score at 10 µM; 310,000 compounds, 0.49% hits; AID 488977;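 active = initial fluorescence not abnormally high and integrated response B-score, plate-corrected, over 3 SD above library mean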
ABCB6 blocker 1: human ABCB6 transporter inhibition; 700 tested, under 10 active; K562-ABCB6 porphyrin accumulation, flow cytometry, 1 h; hits give low values; ratio response (% of DMSO), % at 10 µM; shares compounds with ABCB6 inh MLPCN;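 active = repeat-averaged ratio response below 75% of DMSO, the collection mean minus 3 SD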;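 also: median porphyrin fluorescence at 575 nm with 488 nm excitation from mitochondria; lower ratio means less porphyrin signal so ABCB6 inhibition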
Numbers stand for hits; - = inactive; . = not tested or not shown.

SMILES	ABCB6 inh MLPCN	CHT inh	TNAP inh no acc	TNAP inh hiacc	TNAP act hiacc	CHT PAM	ABCB6 blocker 1
CC(=O)Nc1c(C)ccc(CNC(=O)COc2ccc(F)cc2)c1C	-	-	-	-	-	-	.
O=C1C=C(c2ccc(OC(F)(F)F)cc2)C[C@@H](c2ccc(Cl)cc2)C1	74.0	.	.	.	.	.	-
COCCNC(=O)C1CCCN(S(=O)(=O)c2c(C)noc2/C=C/c2cccs2)C1 (configuration not stated)	-	-	.	.	.	-	.
CC(CN1CCCC1)OC(=O)COc1ccccc1 (configuration not stated)	72.0	-	-	-	-	-	-
Cc1ncsc1C(=O)N1CCCC(CNS(=O)(=O)c2cccs2)C1 (configuration not stated)	-	-	-	-	-	-	.
Cc1ccccc1Cc1c(C)nc2nc(SCC(=O)NCc3ccco3)nn2c1C	-	-	-	-	-	-	.
Cc1ccccc1CSCCNS(C)(=O)=O	44	-	-	-	-	-	-
CCC(C)N(C(=O)COc1ccc(NC(C)=O)cc1)C1CCS(=O)(=O)C1 (configuration not stated)	-	-	-	-	-	-	.
Cc1ccc2c(c1)N(CC(=O)NCCCN1C(C)CCCC1C)C(=O)c1cccnc1O2 (configuration not stated)	-	-	.	.	.	-	.
Cn1c(=O)c2c(nc(NCCOc3ccc(C(C)(C)C)cc3)n2C)n(C)c1=O	74.0	-	-	-	-	-	-
Cn1nc(C(=O)NNC(=O)Cc2ccc(S(=O)(=O)N3CCOCC3)s2)c2ccccc2c1=O	-	.	.	.	.	.	.
CC(C)c1ccc([N+](=O)[O-])cc1S(=O)(=O)N1CCN(C)CC1	72.0	-	.	.	.	-	-
Cn1c(SCC(=O)N2CCOCC2)nnc1-c1ccc(Cl)cc1Cl	73	-	-	-	-	-	-
CCN1CCN(C2=C(NS(=O)(=O)c3ccc(NC(C)=O)cc3)C(=O)c3ccccc3C2=O)CC1	-	-	.	.	.	-	.
O=C(NCc1cccc(Cl)c1)c1ccc2ccccc2n1	70	-	.	.	.	-	-
CCOc1ccc(S(=O)(=O)N2CCCCC2)cc1NC(=O)CN1C(=O)NC(C)(c2ccc(C)cc2)C1=O (configuration not stated)	-	-	.	.	.	-	.
CCOC(=O)C1=C(COC(=O)c2cc(S(=O)(=O)N3CCOCC3)ccc2F)NC(=O)NC1C (configuration not stated)	-	.	.	.	.	.	.
CC(=O)c1cccc(-c2ccnc3c2CC(C(=O)NCC2CCOCC2)O3)c1 (configuration not stated)	-	.	.	.	.	.	.
COc1ccc(C(=O)NCCCN2CCN(CCCNC(=O)c3ccc(OC)c(OC)c3)CC2)cc1OC	-	.	.	.	.	.	.
Cc1nn(-c2ccccc2)c(N)c1Sc1ccccc1[N+](=O)[O-]	46	-	-	-	-	-	-
COc1ccccc1OCCNc1nc2c(c(=O)n(C)c(=O)n2C)n1C	-	-	-	-	-	-	.
Cc1ccc(NC(=O)CSC2=NCCN2)cc1	-	-	-	-	-	-	.
Cc1ccc(-n2nc3c(c2NC(=O)C2CCCC2)CS(=O)(=O)C3)cc1	10.0	-	.	.	.	-	-
COC(=O)[C@@]12CCCCN1[C@H](c1ccc(-c3ccc4c(c3)OCO4)cc1)[C@H]1C(=O)N(C)C(=O)[C@H]12	-	.	.	.	.	.	.
CCOc1ccc(C(=O)NCC(C)C)cc1	74	-	-	-	-	-	-
SMILES	ABCB6 inh MLPCN	CHT inh	TNAP inh no acc	TNAP inh hiacc	TNAP act hiacc	CHT PAM	ABCB6 blocker 1
CC(=O)OCC1=C(C(=O)OC(C)(C)C)N2C(=O)[C@@H](NC(=O)Cc3ccccc3)[C@H]2SC1	-	.	.	.	.	.	.
Cn1c(CNC2CCCCC2)c(C#N)c2ccccc21	-	-	-	-	-	-	.
CC1(C(=O)NS(=O)(=O)c2ccccc2C(F)(F)F)CCN1C(=O)C1CCCCC1 (configuration not stated)	62	.	.	.	.	.	-
O=C(Nc1ccc([N+](=O)[O-])cc1)c1ccc(S(=O)(=O)N2CCCC2)cc1	73	-	.	.	.	-	-
CC(=O)Nc1c(C)ccc(CNC(=O)COc2cc(C)ccc2C)c1C	72	-	-	-	-	-	-
O=C(COc1cccc(C(F)(F)F)c1)Nc1ccc(S(=O)(=O)N2CCCC2)cc1	60	-	-	-	-	-	-
CC1CCN(S(=O)(=O)c2ccc(NC(=O)CN3CCN(c4ccccc4)CC3)cc2)CC1	73.0	-	-	-	-	-	-
CCN(CC)C(=O)CSc1nnc(CCCCCNC(=O)OC(C)(C)C)o1	-	-	-	-	-	-	.
COc1ccc(OCC(=O)Nc2ccc(S(=O)(=O)Nc3cc(C)on3)cc2)cc1	-	-	.	.	.	-	.
Cc1ccc(S(=O)(=O)Cn2cnnn2)cc1	60.0	-	-	-	-	-	-
O=c1nc2ccc(Cl)cn2c2ccc(S(=O)(=O)N3CCOCC3)cc12	-	-	.	.	.	-	.
Cn1c(CN2CCN(C(=O)c3ccccc3)CC2)nc2cc([N+](=O)[O-])ccc21	70	-	-	-	-	-	-
Cc1ccccc1Cc1c(C)nc2c(C(=O)NCc3ccco3)cnn2c1C	70	-	-	-	-	-	-
C/C(=N\N1CCN(c2ccccc2)CC1)c1ccc(O)cc1	-	.	.	.	.	.	.
Cc1ccc(S(=O)(=O)CS(=O)(=O)c2ccc(C)cc2)cc1	-	.	.	.	.	.	.
CC1(C)c2[nH]c3ccccc3c2C[C@H]2C(=O)N(Cc3ccccc3)C(=O)N21	-	-	.	.	.	-	.
Cc1cc(C)c(C#N)c(N2CCN(Cc3ccccc3)CC2)n1	47	-	-	-	-	-	-
Cc1ccccc1Nc1c(-c2cccnc2)nc2ccc(Br)cn12	-	-	-	-	-	-	.
CCc1ccccc1NC(=O)CCCSc1nc2ccccc2s1	72	-	-	-	-	-	-
COc1ccc(CCn2c(=N)c(C(=O)NCC3CCCO3)cc3c(=O)n4ccccc4nc32)cc1 (configuration not stated)	-	-	.	.	.	-	.
Cc1ccc(/C=N/NC(=O)c2cc(-c3ccncc3)nc3ccccc23)o1	-	.	.	.	.	.	.
CS(=O)(=O)Nc1ccccc1-c1cccc2nccn12	68	.	.	.	.	.	-
CN(Cc1ccccc1)C(=O)COc1cccnc1[N+](=O)[O-]	-	-	.	.	.	-	.
COc1ccc(OC)c(S(=O)(=O)NC(=O)C2(C)CCN2C(=O)Cc2ccccc2Cl)c1 (configuration not stated)	-	.	.	.	.	.	-
Cc1nnc(NS(=O)(=O)c2ccc(Br)cc2)s1	-	-	.	.	.	-	.
SMILES	ABCB6 inh MLPCN	CHT inh	TNAP inh no acc	TNAP inh hiacc	TNAP act hiacc	CHT PAM	ABCB6 blocker 1
CC(C)C(C(=O)Nc1ccc2c(c1)OCCOCCOCCOCCO2)N1C(=O)c2ccccc2C1=O (configuration not stated)	-	-	-	-	-	-	.
CC(=O)N1CCC(C(=O)Nc2ccc(S(=O)(=O)N3CCCCC3)cc2)CC1	-	-	.	.	.	-	.
CCN(CC)c1ccc(C(=O)OCC(=O)N(C)Cc2ccccc2)cc1	65	-	-	-	-	-	-
O=C(NCc1ccccc1)c1onc(CS(=O)(=O)c2ccc(Cl)cc2)c1C(=O)NCc1ccccc1	-	-	.	.	.	-	.
COc1ccc(CNS(=O)(=O)NCc2ccccc2F)cc1	70.0	-	.	.	.	-	-
O=C(CN1CCCCC1)Nc1cccc(Br)c1	69	-	-	-	-	-	-
